Test results: PMC11092366 (RSC Advances, 2024)

Key:
[1] = test system: L. infantum MHOM/TN/80/IPT1 promastigotes; experiment: L. infantum viability assay; format: cell-based, Leishmania infantum
Method in brief: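 Late log/stationary promastigotes, kept in EMTM at 26–28 °C, then RPMI-PY. Plated at 2.5 × 10^6 parasites per mL with 20 μM test compound, 72 h, 26 °C, in duplicate, miltefosine as positive control. Viability by CellTiter 96 aqueous assay gives % inhibition. SI is THP-1 CC50 divided by promastigote IC50. IC50 comes from 20–0.31 μM dilutions, fitted by nonlinear regression with unconstrained Hill slope.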

[2] = Cytotoxicity on PMA-differentiated THP-1 cells; format: cell-based; settings: human, PMA-differentiated macrophage-like THP-1 cells
Method in brief: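 Human THP-1 cells grown in RPMI-1640 with 10% heat-inactivated FBS, 2 mM L-glutamine, penicillin and streptomycin at 37 °C, 5% CO2. Seeded at 5 × 10^6 cells per mL and differentiated 48 h with 20 ng mL−1 PMA. After adhesion, exposed to 1:2 dilutions (100 to 3.12 μM), in duplicate, with untreated and miltefosine controls. CellTiter 96 aqueous read-out; CC50 by nonlinear regression, mean and 95% CI.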

[3] = biological target: L. donovani DNA topoisomerase I; settings: L. donovani DNA topoisomerase I poison; cited from earlier work

CCCCCCCCCCCCCCCCOP(=O)([O-])OCC[N+](C)(C)C [MILT, Miltefosine]
SI (selectivity index = CC50/IC50) ([1]; CC50 THP-1 / IC50 L. infantum promastigotes): 9.9 | IC50 ([1]; Leishmania infantum, 72 h, read-out: L. infantum IC50 (μM) (95% CI), L. infantum MHOM/TN/80/IPT1 promastigotes, 72 h, mean and 95% CI, duplicate experiments): 3.7 µM | CC50 [2]: 36.6 µM

c1ccc2c(Cc3c[nH]c4ccccc34)c[nH]c2c1 [DIM, 3,3′-Diindolylmethane]
IC50 [3]: 1.2 µM
